# From ChEMBL document CHEMBL2203123, “Synthesis and biological evaluation of some hydrazone derivatives as new anticandidal and anticancer agents” (Eur J Med Chem, 2012)
# System: Salmonella typhimurium
# Test: Genotoxicity against Salmonella typhimurium TA100 assessed as fold increase in revertants at 0.625 mg/ml after 90 mins by Ames MPF test in presence of S9 fraction relative to baseline
# Type: toxicity, organism-based
# Conditions: salmonella enterica subsp. enterica serovar typhimurium, s9, 1.5 h
# In short: (§1)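 Ames MPF fluctuation test, TA98 and TA100: overnight cultures reincubated 90 min, then exposed 90 min at 37 °C to compounds at 0.156-5 mg/mL (in DMSO) with or without 4.5% v/v S9; indicator medium added, 48 wells per sample scored yellow after 48 h, triplicate. Fold over baseline = mean positive wells / (mean of DMSO control + 1 SD).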
row,SMILES,fold change (FC)
1,COc1ccc(/C=N/NC(=O)CSc2nnnn2C)cc1,0.89
2,Cn1nnnc1SCC(=O)N/N=C/c1ccccc1[N+](=O)[O-],1.28
3,Cn1nnnc1SCC(=O)N/N=C/c1ccccc1F,0.66

# System: Salmonella typhimurium
# Test: Genotoxicity against Salmonella typhimurium TA98 assessed as fold increase in revertants at 0.156 mg/ml after 90 mins by Ames MPF test in presence of S9 fraction relative to baseline
# Type: toxicity, organism-based
# Conditions: salmonella enterica subsp. enterica serovar typhimurium, s9, 1.5 h
# In short: as §1
row,SMILES,fold change (FC)
1,COc1ccc(/C=N/NC(=O)CSc2nnnn2C)cc1,0.42
2,Cn1nnnc1SCC(=O)N/N=C/c1ccccc1[N+](=O)[O-],1
3,Cn1nnnc1SCC(=O)N/N=C/c1ccccc1F,0.29

# System: not listed separately
# Test: Genotoxicity against Salmonella typhimurium TA1535/pSK1002 assessed as induction ratio at 5 mg/ml by umuC assay in absence of S9 fraction
# Type: toxicity, organism-based
# Conditions: salmonella enterica subsp. enterica serovar typhimurium, Salmonella typhimurium TA1535/pSK1002 without S9 fraction
# In short: (§2)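 umuC Easy CS: TA1535/pSK1002 grown overnight in ampicillin TG medium at 37 °C, then exposed 2 h at 37 °C to compounds at 5, 2.5, 1.25, 0.63 mg/mL with or without S9. Diluted into fresh medium for 2 h growth (OD600), then β-galactosidase with ONPG 30 min at 28 °C, OD420. Positive controls 2-aminoanthracene (+S9), […] (−S9).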
row,SMILES,fold induction at 5 mg/ml
1,COc1ccc(/C=N/NC(=O)CSc2nnnn2C)cc1,0.763
2,Cn1nnnc1SCC(=O)N/N=C/c1ccccc1[N+](=O)[O-],1.43
3,Cn1nnnc1SCC(=O)N/N=C/c1ccccc1F,0.321

# System: Salmonella typhimurium
# Test: Genotoxicity against Salmonella typhimurium TA1535/pSK1002 assessed as growth factor ratio at 5 mg/ml by umuC assay in absence of S9 fraction
# Type: toxicity, organism-based
# Conditions: salmonella enterica subsp. enterica serovar typhimurium
# In short: as §2
row,SMILES,Ratio
1,COc1ccc(/C=N/NC(=O)CSc2nnnn2C)cc1,1.99
2,Cn1nnnc1SCC(=O)N/N=C/c1ccccc1[N+](=O)[O-],1.281
3,Cn1nnnc1SCC(=O)N/N=C/c1ccccc1F,3.877

# System: Candida albicans
# Test: Antifungal activity against Candida albicans ATCC 90028 after 24 hrs by microdilution susceptibility assay
# Type: functional
# Conditions: ATCC 90028, 24 h
# In short: (§3)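 Broth microdilution in Mueller Hinton Broth, compounds from DMSO stocks diluted serially; inocula standardized to 10^6 CFU/mL (McFarland 0.5) from overnight MHB cultures. Plates held 37 °C for 24 h; MIC taken as first well without turbidity, aided by 1% tetrazolium violet added for 3 h at 37 °C. Ketoconazole reference.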
row,SMILES,MIC
1,COc1ccc(/C=N/NC(=O)CSc2nnnn2C)cc1,500 µg/mL
2,Cn1nnnc1SCC(=O)N/N=C/c1ccccc1[N+](=O)[O-],62.5 µg/mL
3,Cn1nnnc1SCC(=O)N/N=C/c1ccccc1F,500 µg/mL

# System: Salmonella typhimurium
# Test: Genotoxicity against Salmonella typhimurium TA100 assessed as fold increase in revertants at 0.3125 mg/ml after 90 mins by Ames MPF test in absence of S9 fraction relative to baseline
# Type: toxicity, organism-based
# Conditions: salmonella enterica subsp. enterica serovar typhimurium, 1.5 h
# In short: as §1
row,SMILES,fold change (FC)
1,COc1ccc(/C=N/NC(=O)CSc2nnnn2C)cc1,0.4
2,Cn1nnnc1SCC(=O)N/N=C/c1ccccc1[N+](=O)[O-],1.67
3,Cn1nnnc1SCC(=O)N/N=C/c1ccccc1F,0.06

# System: Salmonella typhimurium
# Test: Genotoxicity against Salmonella typhimurium TA100 assessed as fold increase in revertants at 1.25 mg/ml after 90 mins by Ames MPF test in presence of S9 fraction relative to baseline
# Type: toxicity, organism-based
# Conditions: salmonella enterica subsp. enterica serovar typhimurium, s9, 1.5 h
# In short: as §1
row,SMILES,fold change (FC)
1,COc1ccc(/C=N/NC(=O)CSc2nnnn2C)cc1,0.81
2,Cn1nnnc1SCC(=O)N/N=C/c1ccccc1[N+](=O)[O-],1.93
3,Cn1nnnc1SCC(=O)N/N=C/c1ccccc1F,0.88

# System: Nakaseomyces glabratus
# Test: Antifungal activity against Candida glabrata Osmangazi University clinical isolate after 24 hrs by microdilution susceptibility assay
# Type: functional
# Conditions: not given
# In short: as §3
row,SMILES,MIC
1,COc1ccc(/C=N/NC(=O)CSc2nnnn2C)cc1,500 µg/mL
2,Cn1nnnc1SCC(=O)N/N=C/c1ccccc1[N+](=O)[O-],500 µg/mL
3,Cn1nnnc1SCC(=O)N/N=C/c1ccccc1F,250 µg/mL

# System: Salmonella typhimurium
# Test: Genotoxicity against Salmonella typhimurium TA1535/pSK1002 assessed as induction ratio at 2.5 mg/ml by umuC assay in presence of S9 fraction
# Type: toxicity, organism-based
# Conditions: salmonella enterica subsp. enterica serovar typhimurium
# In short: as §2
row,SMILES,Ratio
1,COc1ccc(/C=N/NC(=O)CSc2nnnn2C)cc1,0.681
2,Cn1nnnc1SCC(=O)N/N=C/c1ccccc1[N+](=O)[O-],1.014
3,Cn1nnnc1SCC(=O)N/N=C/c1ccccc1F,0.352

# System: Salmonella typhimurium
# Test: Genotoxicity against Salmonella typhimurium TA100 assessed as fold increase in revertants at 5 mg/ml after 90 mins by Ames MPF test in absence of S9 fraction relative to baseline
# Type: toxicity, organism-based
# Conditions: salmonella enterica subsp. enterica serovar typhimurium, 1.5 h
# In short: as §1
row,SMILES,fold change (FC)
1,COc1ccc(/C=N/NC(=O)CSc2nnnn2C)cc1,0.5
2,Cn1nnnc1SCC(=O)N/N=C/c1ccccc1[N+](=O)[O-],1.33
3,Cn1nnnc1SCC(=O)N/N=C/c1ccccc1F,0.17

# System: Salmonella typhimurium
# Test: Genotoxicity against Salmonella typhimurium TA98 assessed as fold increase in revertants at 2.5 mg/ml after 90 mins by Ames MPF test in presence of S9 fraction relative to baseline
# Type: toxicity, organism-based
# Conditions: salmonella enterica subsp. enterica serovar typhimurium, s9, 1.5 h
# In short: as §1
row,SMILES,fold change (FC)
1,COc1ccc(/C=N/NC(=O)CSc2nnnn2C)cc1,0.53
2,Cn1nnnc1SCC(=O)N/N=C/c1ccccc1[N+](=O)[O-],2.22
3,Cn1nnnc1SCC(=O)N/N=C/c1ccccc1F,1.57

# System: Nakaseomyces glabratus
# Test: Antifungal activity against Candida glabrata Anadolu University clinical isolate after 24 hrs by microdilution susceptibility assay
# Type: functional
# Conditions: not given
# In short: as §3
row,SMILES,MIC
1,COc1ccc(/C=N/NC(=O)CSc2nnnn2C)cc1,125 µg/mL
2,Cn1nnnc1SCC(=O)N/N=C/c1ccccc1[N+](=O)[O-],250 µg/mL
3,Cn1nnnc1SCC(=O)N/N=C/c1ccccc1F,250 µg/mL

# System: NIH3T3
# Test: Cytotoxicity against mouse NIH/3T3 cells after 24 hrs by XTT assay
# Type: cell-based
# Conditions: NIH3T3, 24 h
# In short: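 Mouse NIH3T3 fibroblasts grown in DMEM with fetal calf serum, penicillin/streptomycin, 37 °C, 5% CO2; 20,000 cells/well, treated after 24 h with 0.00316 µM-10 mM compound for 24 h. Viability via XTT (3 h, OD 480 nm, reference 680 nm); % inhibition computed and IC50 fitted by non-linear regression.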
row,SMILES,IC50
1,COc1ccc(/C=N/NC(=O)CSc2nnnn2C)cc1,> 10000 µM
2,Cn1nnnc1SCC(=O)N/N=C/c1ccccc1[N+](=O)[O-],2020 µM
3,Cn1nnnc1SCC(=O)N/N=C/c1ccccc1F,2000 µM

# System: Salmonella typhimurium
# Test: Genotoxicity against Salmonella typhimurium TA100 assessed as fold increase in revertants at 2.5 mg/ml after 90 mins by Ames MPF test in presence of S9 fraction relative to baseline
# Type: toxicity, organism-based
# Conditions: salmonella enterica subsp. enterica serovar typhimurium, s9, 1.5 h
# In short: as §1
row,SMILES,fold change (FC)
1,COc1ccc(/C=N/NC(=O)CSc2nnnn2C)cc1,0.62
2,Cn1nnnc1SCC(=O)N/N=C/c1ccccc1[N+](=O)[O-],2.2
3,Cn1nnnc1SCC(=O)N/N=C/c1ccccc1F,0.95

# System: not listed separately
# Test: Genotoxicity against Salmonella typhimurium TA1535/pSK1002 assessed as induction ratio at 5 mg/ml by umuC assay in presence of S9 fraction
# Type: toxicity, organism-based
# Conditions: salmonella enterica subsp. enterica serovar typhimurium, Salmonella typhimurium TA1535/pSK1002 with S9 fraction
# In short: as §2
row,SMILES,fold induction at 5 mg/ml
1,COc1ccc(/C=N/NC(=O)CSc2nnnn2C)cc1,0.568
2,Cn1nnnc1SCC(=O)N/N=C/c1ccccc1[N+](=O)[O-],1.19
3,Cn1nnnc1SCC(=O)N/N=C/c1ccccc1F,0.284

# System: Salmonella typhimurium
# Test: Genotoxicity against Salmonella typhimurium TA1535/pSK1002 assessed as growth factor ratio at 1.25 mg/ml by umuC assay in absence of S9 fraction
# Type: toxicity, organism-based
# Conditions: salmonella enterica subsp. enterica serovar typhimurium
# In short: as §2
row,SMILES,Ratio
1,COc1ccc(/C=N/NC(=O)CSc2nnnn2C)cc1,1.137
2,Cn1nnnc1SCC(=O)N/N=C/c1ccccc1[N+](=O)[O-],1.022
3,Cn1nnnc1SCC(=O)N/N=C/c1ccccc1F,1.084

# System: Salmonella typhimurium
# Test: Genotoxicity against Salmonella typhimurium TA1535/pSK1002 assessed as growth factor ratio at 1.25 mg/ml by umuC assay in presence of S9 fraction
# Type: toxicity, organism-based
# Conditions: salmonella enterica subsp. enterica serovar typhimurium
# In short: as §2
row,SMILES,Ratio
1,COc1ccc(/C=N/NC(=O)CSc2nnnn2C)cc1,1.294
2,Cn1nnnc1SCC(=O)N/N=C/c1ccccc1[N+](=O)[O-],0.879
3,Cn1nnnc1SCC(=O)N/N=C/c1ccccc1F,1.163

# System: not listed separately
# Test: Genotoxicity against Salmonella typhimurium TA1535/pSK1002 assessed as induction ratio at 1.25 mg/ml by umuC assay in absence of S9 fraction
# Type: toxicity, organism-based
# Conditions: salmonella enterica subsp. enterica serovar typhimurium, Salmonella typhimurium TA1535/pSK1002 without S9 fraction
# In short: as §2
row,SMILES,fold induction at 1.25 mg/ml
1,COc1ccc(/C=N/NC(=O)CSc2nnnn2C)cc1,1.12
2,Cn1nnnc1SCC(=O)N/N=C/c1ccccc1[N+](=O)[O-],1.51
3,Cn1nnnc1SCC(=O)N/N=C/c1ccccc1F,1.02

# System: not listed separately
# Test: Genotoxicity against Salmonella typhimurium TA1535/pSK1002 assessed as induction ratio at 0.63 mg/ml by umuC assay in presence of S9 fraction
# Type: toxicity, organism-based
# Conditions: salmonella enterica subsp. enterica serovar typhimurium, Salmonella typhimurium TA1535/pSK1002 with S9 fraction
# In short: as §2
row,SMILES,fold induction at 0.63 mg/ml
1,COc1ccc(/C=N/NC(=O)CSc2nnnn2C)cc1,0.814
2,Cn1nnnc1SCC(=O)N/N=C/c1ccccc1[N+](=O)[O-],1.23
3,Cn1nnnc1SCC(=O)N/N=C/c1ccccc1F,0.936

# System: Salmonella typhimurium
# Test: Genotoxicity against Salmonella typhimurium TA98 assessed as fold increase in revertants at 5 mg/ml after 90 mins by Ames MPF test in presence of S9 fraction relative to baseline
# Type: toxicity, organism-based
# Conditions: salmonella enterica subsp. enterica serovar typhimurium, s9, 1.5 h
# In short: as §1
row,SMILES,fold change (FC)
1,COc1ccc(/C=N/NC(=O)CSc2nnnn2C)cc1,0.84
2,Cn1nnnc1SCC(=O)N/N=C/c1ccccc1[N+](=O)[O-],1.11
3,Cn1nnnc1SCC(=O)N/N=C/c1ccccc1F,1.14

# System: Salmonella typhimurium
# Test: Genotoxicity against Salmonella typhimurium TA100 assessed as fold increase in revertants at 0.156 mg/ml after 90 mins by Ames MPF test in presence of S9 fraction relative to baseline
# Type: toxicity, organism-based
# Conditions: salmonella enterica subsp. enterica serovar typhimurium, s9, 1.5 h
# In short: as §1
row,SMILES,fold change (FC)
1,COc1ccc(/C=N/NC(=O)CSc2nnnn2C)cc1,0.46
2,Cn1nnnc1SCC(=O)N/N=C/c1ccccc1[N+](=O)[O-],1.35
3,Cn1nnnc1SCC(=O)N/N=C/c1ccccc1F,0.66

# System: Salmonella typhimurium
# Test: Genotoxicity against Salmonella typhimurium TA100 assessed as fold increase in revertants at 2.5 mg/ml after 90 mins by Ames MPF test in absence of S9 fraction relative to baseline
# Type: toxicity, organism-based
# Conditions: salmonella enterica subsp. enterica serovar typhimurium, 1.5 h
# In short: as §1
row,SMILES,fold change (FC)
1,COc1ccc(/C=N/NC(=O)CSc2nnnn2C)cc1,0.6
2,Cn1nnnc1SCC(=O)N/N=C/c1ccccc1[N+](=O)[O-],0.67
3,Cn1nnnc1SCC(=O)N/N=C/c1ccccc1F,0.17
